Consider one molecule from publication PMC7161550 (British Journal of Pharmacology, 2020).

What is called inhibition is the relative decrease from the control value, in per cent. Read a low inhibition as little suppression. As usually defined, the efflux ratio is a quotient of directional permeabilities that is used to spot active efflux.

Common to all, as to assay type: in vitro ADME
One series deals with CYP2D6 (Homo sapiens, UniProt P10635). In words: CYP inhibition, pooled human liver microsomes. The method in brief:
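The rate of metabolite formation was measured; testosterone was one CYP3A4 substrate. Controls: solvent vehicle, enzyme-selective inhibitors, mechanism-based inhibitors. Analysis by HPLC with online radio-detection or LC/MS/MS.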
In general terms: Microsomes from liver hold many membrane-bound enzymes, among them those of drug oxidation.

The next series deals with MATE1 (Homo sapiens, UniProt Q96FL8). In words: Transporter inhibition, probe substrate accumulation. The conditions noted are these: MDCKII cells stably transfected with MATE1. The method, boiled down:
(§1)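 Inhibition of probe substrate accumulation in transfected cells: CHO‑K1 for OAT1 and OCT1; HEK293 for OAT3, OATP1B1 and OATP1B3; MDCKII for OCT2, MATE1 and MATE2‑K. Each transporter's activity was confirmed with a positive control substrate or inhibitor.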

Another series deals with human OATP1B3 (Homo sapiens, UniProt Q9NPD5). The description is as above. The conditions noted are these: 0.033–33.3 μM. The method in brief: as §1
Chain of human OATP1B3 (Q9NPD5 whole entry): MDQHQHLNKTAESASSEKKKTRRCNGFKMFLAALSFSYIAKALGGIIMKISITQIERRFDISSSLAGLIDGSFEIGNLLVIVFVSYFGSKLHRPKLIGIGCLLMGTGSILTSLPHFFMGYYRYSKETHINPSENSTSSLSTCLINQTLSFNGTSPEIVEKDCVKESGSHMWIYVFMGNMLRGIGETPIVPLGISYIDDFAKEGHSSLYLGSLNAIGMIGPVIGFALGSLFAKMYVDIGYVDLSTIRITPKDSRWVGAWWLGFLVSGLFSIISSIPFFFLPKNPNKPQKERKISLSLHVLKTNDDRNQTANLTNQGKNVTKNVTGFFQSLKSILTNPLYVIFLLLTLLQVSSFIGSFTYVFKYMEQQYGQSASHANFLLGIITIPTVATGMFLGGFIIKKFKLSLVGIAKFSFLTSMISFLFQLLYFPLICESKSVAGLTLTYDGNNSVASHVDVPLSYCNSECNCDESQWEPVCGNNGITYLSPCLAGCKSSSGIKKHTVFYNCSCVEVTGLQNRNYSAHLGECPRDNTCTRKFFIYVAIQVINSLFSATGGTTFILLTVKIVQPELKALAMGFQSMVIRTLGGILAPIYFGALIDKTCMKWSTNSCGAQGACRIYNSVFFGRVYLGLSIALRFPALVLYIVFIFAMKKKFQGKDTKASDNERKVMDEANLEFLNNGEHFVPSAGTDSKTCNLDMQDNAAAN
The next series has as its target MDR1 (Homo sapiens, UniProt P08183). In words: Bidirectional permeability in MDCKII‐MDR1 monolayers. The method in brief: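 Bidirectional (A–B, B–A) permeability of test compound at 10 μM across MDCKII‑MDR1 and parental monolayers. A positive control substrate (5 μM) was included; PSC833 (10 μM) and a second inhibitor (100 μM) served as MDR1 inhibitors. Net efflux ratio = ER(MDR1) − ER(MDCKII).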

Chain of CYP2D6 (P10635 whole entry): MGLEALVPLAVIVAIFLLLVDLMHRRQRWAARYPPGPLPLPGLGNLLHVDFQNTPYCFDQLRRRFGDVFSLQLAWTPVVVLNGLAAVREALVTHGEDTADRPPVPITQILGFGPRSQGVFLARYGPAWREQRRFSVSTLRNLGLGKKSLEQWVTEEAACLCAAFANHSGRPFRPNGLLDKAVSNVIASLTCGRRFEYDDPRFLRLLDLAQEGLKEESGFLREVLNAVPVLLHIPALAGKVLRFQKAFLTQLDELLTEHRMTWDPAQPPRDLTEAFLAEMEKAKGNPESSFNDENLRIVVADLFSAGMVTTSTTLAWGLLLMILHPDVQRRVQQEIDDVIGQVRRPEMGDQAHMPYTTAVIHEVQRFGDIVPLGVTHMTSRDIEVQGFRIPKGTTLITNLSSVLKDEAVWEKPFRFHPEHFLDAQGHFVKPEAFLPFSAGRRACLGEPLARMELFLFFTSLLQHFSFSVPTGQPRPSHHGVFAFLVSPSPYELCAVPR
Chain of MDR1 (P08183 whole entry): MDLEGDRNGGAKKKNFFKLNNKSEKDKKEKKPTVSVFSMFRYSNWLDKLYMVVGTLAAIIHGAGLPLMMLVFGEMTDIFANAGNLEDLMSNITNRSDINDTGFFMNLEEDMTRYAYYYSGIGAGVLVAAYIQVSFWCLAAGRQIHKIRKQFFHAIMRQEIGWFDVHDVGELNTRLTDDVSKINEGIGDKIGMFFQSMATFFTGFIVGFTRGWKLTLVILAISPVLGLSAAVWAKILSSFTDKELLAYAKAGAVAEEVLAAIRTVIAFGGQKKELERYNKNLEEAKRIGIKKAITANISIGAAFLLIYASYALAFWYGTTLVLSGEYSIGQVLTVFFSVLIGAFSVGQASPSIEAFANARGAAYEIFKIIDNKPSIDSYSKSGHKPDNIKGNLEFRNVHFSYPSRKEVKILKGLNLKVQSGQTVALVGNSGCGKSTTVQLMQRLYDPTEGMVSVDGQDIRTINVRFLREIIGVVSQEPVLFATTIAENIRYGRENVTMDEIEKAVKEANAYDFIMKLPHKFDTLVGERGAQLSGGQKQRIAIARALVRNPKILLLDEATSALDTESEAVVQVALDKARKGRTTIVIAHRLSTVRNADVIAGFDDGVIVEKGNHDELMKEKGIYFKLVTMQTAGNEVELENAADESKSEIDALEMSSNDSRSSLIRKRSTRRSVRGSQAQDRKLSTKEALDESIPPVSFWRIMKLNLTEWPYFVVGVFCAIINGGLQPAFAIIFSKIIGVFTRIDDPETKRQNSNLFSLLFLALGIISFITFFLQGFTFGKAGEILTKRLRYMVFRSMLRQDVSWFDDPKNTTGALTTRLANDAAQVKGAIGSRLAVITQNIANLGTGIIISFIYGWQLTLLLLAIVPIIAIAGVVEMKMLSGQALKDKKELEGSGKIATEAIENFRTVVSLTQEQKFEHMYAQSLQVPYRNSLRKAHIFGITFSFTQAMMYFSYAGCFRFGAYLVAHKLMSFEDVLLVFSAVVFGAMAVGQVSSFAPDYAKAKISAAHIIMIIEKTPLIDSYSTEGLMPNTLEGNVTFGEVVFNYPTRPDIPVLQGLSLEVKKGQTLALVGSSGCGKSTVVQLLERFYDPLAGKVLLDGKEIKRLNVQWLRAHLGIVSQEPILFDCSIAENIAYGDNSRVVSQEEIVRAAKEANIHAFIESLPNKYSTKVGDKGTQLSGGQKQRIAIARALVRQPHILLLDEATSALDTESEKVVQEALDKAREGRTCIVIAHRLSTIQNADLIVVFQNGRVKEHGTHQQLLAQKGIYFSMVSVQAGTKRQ
Chain of MATE1 (Q96FL8 whole entry): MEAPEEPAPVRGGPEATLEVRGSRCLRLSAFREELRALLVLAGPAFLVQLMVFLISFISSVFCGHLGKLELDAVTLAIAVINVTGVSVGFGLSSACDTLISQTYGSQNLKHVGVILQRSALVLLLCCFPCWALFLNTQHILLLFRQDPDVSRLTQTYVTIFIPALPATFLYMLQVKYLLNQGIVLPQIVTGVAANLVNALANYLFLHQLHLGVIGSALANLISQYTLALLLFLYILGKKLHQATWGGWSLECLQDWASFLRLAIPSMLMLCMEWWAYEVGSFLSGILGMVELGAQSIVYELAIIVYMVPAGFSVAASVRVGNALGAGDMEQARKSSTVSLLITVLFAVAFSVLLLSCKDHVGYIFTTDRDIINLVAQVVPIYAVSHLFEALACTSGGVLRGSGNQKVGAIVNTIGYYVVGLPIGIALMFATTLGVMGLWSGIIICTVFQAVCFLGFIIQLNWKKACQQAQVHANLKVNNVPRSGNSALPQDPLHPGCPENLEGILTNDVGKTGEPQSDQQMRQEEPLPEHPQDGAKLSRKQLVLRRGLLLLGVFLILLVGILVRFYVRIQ

On to `CN(C(=O)n1cnc(-c2ccc[n+]([O-])c2)c1)C1CCCCC1` [BIA 10‐2474, 3‐(1‐(cyclohexyl (methyl)carbamoyl)‐1H‐imidazol‐4‐yl)pyridine 1‐oxide], for which the results for the “inhibition of CYP2D6” value on CYP2D6 (co‐incubation) and at CYP2D6 (pre‐incubation with BIA 10‐2474) were “minor inhibition” and “no effect”, respectively. Further, on MATE1, the inhibition at 10 μg·ml^−1 amounted to 24%. For the same molecule, the “effect on OATP1B3‐mediated probe substrate accumulation” value at human OATP1B3 was “did not influence”. Further, the efflux ratio on MDR1 (MDCK-MDR1, highest observed net efflux ratio (ERMDR1‐ERMDCKII)) was 2.24. The efflux ratio at 10 μM on MDR1 (MDCK-MDR1, net ER, MDCKII‐MDR1, without inhibitor) was determined as 1.45.
